The target in the first experiment is Adenosine kinase (Rattus norvegicus, UniProt Q64640). The experiment in a line: Inhibition adenosine kinase activity in rat brain in vitro. The class given is tissue-based.
Sequence of Adenosine kinase (Rattus norvegicus, UniProt Q64640) (Q64640 whole entry): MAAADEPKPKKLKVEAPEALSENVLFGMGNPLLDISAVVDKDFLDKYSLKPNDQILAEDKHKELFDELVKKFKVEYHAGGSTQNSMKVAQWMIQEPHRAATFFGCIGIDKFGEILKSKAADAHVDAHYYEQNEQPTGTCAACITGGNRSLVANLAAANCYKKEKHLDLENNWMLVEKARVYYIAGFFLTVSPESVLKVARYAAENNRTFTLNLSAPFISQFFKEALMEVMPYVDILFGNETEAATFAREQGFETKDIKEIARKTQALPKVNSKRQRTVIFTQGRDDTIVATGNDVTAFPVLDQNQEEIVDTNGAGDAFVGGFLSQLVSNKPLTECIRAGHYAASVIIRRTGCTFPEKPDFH
`Nc1ncnc2nc(-c3ccc(N4CCOCC4)nc3)c(-c3ccccc3)c(-c3cccc(Br)c3)c12` gave an IC50 of 4 nM.

`COC(=O)Cc1c(-c2cccs2)nc2ncnc(N)c2c1-c1cccc(Br)c1` returned an IC50 of 3 nM.

Regarding `Cc1ccc(-c2c(-c3cccs3)nc3ncnc(N)c3c2-c2ccc(C)c(F)c2)cc1F`, the IC50 amounted to 0.25 nM.

As for `COc1ccc(-c2c(-c3cccs3)nc3ncnc(N)c3c2-c2cc(Br)cs2)cc1OC`, the IC50 worked out at 0.43 nM.

`CN(C)c1ccc(-c2nc3ncnc(N)c3c(-c3ccccc3)c2-c2ccccc2)cn1`: the IC50 was determined as 3.2 nM.

Turning to `CN(C)c1ccc(-c2nc3ncnc(N)c3c(-c3ccccc3)c2-c2ccccc2)cc1`, 16 nM corresponded to half-maximal inhibition (IC50).

Turning to `COCCN(C)c1ccc(-c2nc3ncnc(N)c3c(-c3cc(Br)cs3)c2-c2ccc(OC)c(OC)c2)cc1`, inhibition was half-maximal at 0.98 nM (IC50).

In the case of `CN(C)c1ccc(-c2nc3ncnc(N)c3cc2-c2ccccc2)cc1`, the IC50 was found to be 350 nM.

Turning to `COc1ccc(-c2c(-c3ccc(N(C)C)cc3)nc3ncnc(N)c3c2-c2cccc(Br)c2)cc1OC`, it took 3.1 nM to reach half-maximal inhibition (IC50).

`CN(C)c1ccc(-c2nc3ncnc(N)c3c(-c3cccc(Br)c3)c2C2CCCCC2)cn1`: the IC50 came to 300 nM.

As to `CN(C)c1ccc(-c2nc3ncnc(N)c3c(-c3cc(Br)cs3)c2C2CC2)cn1`, the IC50 worked out at 60 nM.

Take `Nc1ncnc2nc(-c3cccs3)c(-c3ccccc3)c(-c3ccccc3)c12`: 0.55 nM corresponded to half-maximal inhibition (IC50).

Turning to `CC(C)c1c(-c2ccc(N3CCOCC3)nc2)nc2ncnc(N)c2c1-c1cccc(Br)c1`, 400 nM corresponded to half-maximal inhibition (IC50).

On to `CN(C)c1ccc(-c2nc3ncnc(N)c3c(-c3cccc(Cl)c3)c2-c2ccccc2)cn1`, for which the IC50 came to 5 nM.

Take `CCCCCc1c(-c2ccc(N(C)C)nc2)nc2ncnc(N)c2c1-c1cccc(Br)c1`: the IC50 was 55 nM.

Compound `Nc1ncnc2nc(-c3ccc(N4CCOCC4)nc3)c(Cc3ccccc3)c(-c3cccc(Br)c3)c12` displayed an IC50 of 63 nM.

The compound `Nc1ncnc2nc(-c3ccc(N4CCOCC4)nc3)c(-c3ccc(F)cc3)c(-c3cccc(Br)c3)c12` displayed an IC50 of 5 nM.

`CN(C)c1ccc(-c2c(-c3ccc(N4CCOCC4)nc3)nc3ncnc(N)c3c2-c2cccc(Cl)c2)cc1` showed an IC50 of 37 nM.

For `CC(C)c1ccc(-c2c(-c3ccc(N(C)C)cc3)nc3ncnc(N)c3c2-c2ccc(C(C)C)cc2)cc1`, the IC50 was found to be 6.7 nM.

`Clc1ccc(-c2cnc3c(N4CCOCC4)ncnc3n2)cc1` registered an IC50 of 410 nM.

Another experiment concerns Mus musculus. Description: Percent maximal protective effect for hotplate analgesia in mice after 30 umol/kg intraperitoneal administration. The class given is functional. Summed up:
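Mice (n = 6-8 per group) tested on 55 °C hotplate 30 min after intraperitoneal dosing. %MPE = (postdrug latency − vehicle latency)/(cutoff latency − vehicle latency) × 100, cutoff 180 s; significance versus vehicle-treated mice at p < 0.05.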
For `CN(C)c1ccc(-c2nc3ncnc(N)c3c(-c3ccccc3)c2-c2ccccc2)cn1`, the Max protective effect was 50%.

Consider `CN(C)c1ccc(-c2nc3ncnc(N)c3c(-c3ccccc3)c2-c2ccccc2)cc1`, for which the Max protective effect was 77%.

In turn, `CN(C)c1ccc(-c2nc3ncnc(N)c3c(-c3cccc(Cl)c3)c2-c2ccccc2)cn1` gave a Max protective effect of 56%.

The target of the next experiment is Adenosine kinase (Homo sapiens, UniProt P55263). Description: Inhibition of adenosine kinase activity in IMR-32 human neuroblastoma cells. The class given is cell-based.
Sequence of Adenosine kinase (Homo sapiens, UniProt P55263) (P55263 whole entry): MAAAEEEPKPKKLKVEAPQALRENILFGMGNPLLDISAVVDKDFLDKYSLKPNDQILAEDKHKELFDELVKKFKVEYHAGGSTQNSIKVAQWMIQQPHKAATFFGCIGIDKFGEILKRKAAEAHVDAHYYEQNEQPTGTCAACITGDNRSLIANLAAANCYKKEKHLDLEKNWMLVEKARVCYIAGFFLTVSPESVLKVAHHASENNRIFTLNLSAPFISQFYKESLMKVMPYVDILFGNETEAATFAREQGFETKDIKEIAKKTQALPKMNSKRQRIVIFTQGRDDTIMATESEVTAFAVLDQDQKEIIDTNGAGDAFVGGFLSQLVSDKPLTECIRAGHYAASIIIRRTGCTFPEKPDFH
The compound `Nc1ncnc2nc(-c3ccc(N4CCOCC4)nc3)c(-c3ccccc3)c(-c3cccc(Br)c3)c12` had an IC50 of 155 nM.

`COC(=O)Cc1c(-c2cccs2)nc2ncnc(N)c2c1-c1cccc(Br)c1` displayed an IC50 of 163 nM.

Compound `Cc1ccc(-c2c(-c3cccs3)nc3ncnc(N)c3c2-c2ccc(C)c(F)c2)cc1F` had an IC50 of 288 nM.

In the case of `COc1ccc(-c2c(-c3cccs3)nc3ncnc(N)c3c2-c2cc(Br)cs2)cc1OC`, the IC50 stood at 25 nM.

Compound `CN(C)c1ccc(-c2nc3ncnc(N)c3c(-c3ccccc3)c2-c2ccccc2)cn1` displayed an IC50 of 53 nM.

`CN(C)c1ccc(-c2nc3ncnc(N)c3c(-c3ccccc3)c2-c2ccccc2)cc1` gave an IC50 of 250 nM.

Compound `COCCN(C)c1ccc(-c2nc3ncnc(N)c3c(-c3cc(Br)cs3)c2-c2ccc(OC)c(OC)c2)cc1` had an IC50 of 367 nM.

`CN(C)c1ccc(-c2nc3ncnc(N)c3cc2-c2ccccc2)cc1` came in with an IC50 of 1500 nM.

The compound `COc1ccc(-c2c(-c3ccc(N(C)C)cc3)nc3ncnc(N)c3c2-c2cccc(Br)c2)cc1OC` showed an IC50 of 350 nM.

Compound `CN(C)c1ccc(-c2nc3ncnc(N)c3c(-c3cccc(Br)c3)c2C2CCCCC2)cn1` displayed an IC50 of over 1000 nM.

`CN(C)c1ccc(-c2nc3ncnc(N)c3c(-c3cc(Br)cs3)c2C2CC2)cn1` registered a 50% inhibitory concentration (IC50) of 625 nM.

The compound `Nc1ncnc2nc(-c3cccs3)c(-c3ccccc3)c(-c3ccccc3)c12` gave a 50% inhibitory concentration (IC50) of 49 nM.

In turn, `CC(C)c1c(-c2ccc(N3CCOCC3)nc2)nc2ncnc(N)c2c1-c1cccc(Br)c1` came in with an IC50 of over 1000 nM.

For the compound `CN(C)c1ccc(-c2nc3ncnc(N)c3c(-c3cccc(Cl)c3)c2-c2ccccc2)cn1`, the IC50 was 130 nM.

`CCCCCc1c(-c2ccc(N(C)C)nc2)nc2ncnc(N)c2c1-c1cccc(Br)c1` registered an IC50 of 625 nM.

For `Nc1ncnc2nc(-c3ccc(N4CCOCC4)nc3)c(Cc3ccccc3)c(-c3cccc(Br)c3)c12`, inhibition was half-maximal at 450 nM (IC50).

Regarding `Nc1ncnc2nc(-c3ccc(N4CCOCC4)nc3)c(-c3ccc(F)cc3)c(-c3cccc(Br)c3)c12`, the IC50 worked out at 197 nM.

For the compound `CN(C)c1ccc(-c2c(-c3ccc(N4CCOCC4)nc3)nc3ncnc(N)c3c2-c2cccc(Cl)c2)cc1`, the IC50 was determined as 130 nM.

`CC(C)c1ccc(-c2c(-c3ccc(N(C)C)cc3)nc3ncnc(N)c3c2-c2ccc(C(C)C)cc2)cc1`: the IC50 was over 1000 nM.

As to `Clc1ccc(-c2cnc3c(N4CCOCC4)ncnc3n2)cc1`, the IC50 turned out to be 22000 nM.

The next experiment has as its system Rattus norvegicus. Description: Reduction in formalin induced nociception after 10 umol/kg intraperitoneal administration.
Compound `CN(C)c1ccc(-c2nc3ncnc(N)c3c(-c3ccccc3)c2-c2ccccc2)cn1` displayed a Max protective effect of 38%.

In the case of `CN(C)c1ccc(-c2nc3ncnc(N)c3c(-c3cccc(Cl)c3)c2-c2ccccc2)cn1`, the Max protective effect stood at 39%.

The record behind these values is ChEMBL document CHEMBL1145910, “5,6,7-trisubstituted 4-aminopyrido[2,3-d]pyrimidines as novel inhibitors of adenosine kinase” (J Med Chem, 2003).
